Published values of several laboratories.
Target: Histamine H3 receptor (HRH3, Homo sapiens, UniProt Q9Y5N1)
Method: radioligand

O=C1NC(=O)C(c2ccccc2)(c2ccc(OCCCN3CCCCC3)cc2)N1 (centres unmarked) — Ki (ligand displacement; cell membranes): 579 nM
CN(C)c1ccc(/C=C2\CCc3ccc(OCc4ccc(OCCCN5CCCCC5)cc4)cc3C2=O)cc1 — Ki (ligand displacement; cell membranes): 97 nM
CCCCN1CCC(COC(=O)c2ccc(N)c(OCF)c2)CC1 — Ki (cell-free assay): 3100 nM
CN(C)c1ccc(/C=C/C=C2\CCc3cc(OCc4ccc(OCCCN5CCCCC5)cc4)ccc3C2=O)cc1 — Ki (ligand displacement; cell membranes): 68 nM
CCC(=O)c1ccc(OCCCCCCN2CCCC(C)C2)cc1 (centres unmarked) — Ki (ligand displacement; cell membranes): 39 nM
O=C1CCCc2ccc(OCCCN3CCCCC3)cc21 — Ki (ligand displacement; cell membranes): 89 nM
CC1CCCN(CCCCCCOc2ccc(-c3ccccc3)cc2)C1 (centres unmarked) — Ki (ligand displacement; cell membranes): 147 nM
CN1CCN(c2cc(Nc3ccc(OCCCN4CCCCC4)cc3)nc(N)n2)CC1 — Ki (ligand displacement; cell membranes): 11.8 nM
O=C1NC(c2ccccc2)(c2ccccc2)C(=O)N1CCCN1CCCCC1 — Ki (ligand displacement; cell membranes): 6.15 nM
CCCc1ccc(OCCCCCCN2CCCC(C)C2)cc1 (centres unmarked) — Ki (ligand displacement; cell membranes): 85.9 nM
c1ccc(CNc2ccnc(Nc3ccc(OCCCN4CCCCC4)cc3)n2)cc1 — Ki (ligand displacement; cell membranes): 4.49 nM
